Assays:
HepG2 cells [1] = experiment: MTT assay for cell viability/proliferation, HepG2; format: cell-based; details: Homo sapiens, HepG2, 24 h; for IC80: read-out: IC80 of glycolysis inhibitors; for IC50: read-out: IC50 HepG2
AGS cells = experiment: MTT assay for cell viability/proliferation, AGS; format: cell-based; details: Homo sapiens, 24 h, read-out: IC50 AGS
How it was run: (§1)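 Cells grown in RPMI 1640 with 10% heat-inactivated FBS and penicillin/streptomycin at 37°C, 5% CO2. Plated at 1 × 10^4/well overnight, then treated 24 h with graded test compound (DMSO stock diluted in medium, 0.1% DMSO final; vehicle control 0.1% DMSO). MTT added 4 h in phenol-red-free, serum-free medium; formazan dissolved in DMSO; A492. IC50 = concentration giving 50% growth inhibition; ≥3 repeats.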

A-375 cells = experiment: MTT assay for cell viability/proliferation, A-375; format: cell-based; details: Homo sapiens, A-375, 24 h, read-out: IC50 A-375
How it was run: as §1

HeLa cells = experiment: MTT assay for cell viability/proliferation, HeLa; format: cell-based; details: Homo sapiens, 24 h, read-out: IC50 HeLa
How it was run: as §1

HELF cells = experiment: MTT assay, normal counterpart cell line HELF; format: cell-based; details: Homo sapiens, 24 h, read-out: IC50 HELF
How it was run: as §1

HepG2 cells [2] = experiment: Cell cycle analysis by flow cytometry; format: cell-based, human; details: HepG2, 24 h
How it was run: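 Treatments: A-375 cells with test compound at 0, 1, 3, 5 μM; HepG2 cells untreated, 2-DG 20 mM, test compound 4 μM, or 20 mM + 4 μM; all 24 h. 1 × 10^6 cells washed twice in PBS and fixed overnight in 70% ice-cold ethanol. Stained 30 min at 4°C in the dark with 1% Triton X-100, 0.01% RNase, 0.05% PI. Flow cytometry, three experiments.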

HepG2 cells [3] = experiment: Annexin V-FITC/PI double staining, HepG2; format: cell-based, human; details: HepG2, 24 h, single drug 2-DG (Fig. 5b: 40 mM)
How it was run: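 HepG2 cells exposed 24 h to test compound, 2-DG, or both. 3 × 10^5 cells harvested, PBS-washed twice, stained with Annexin V-FITC and PI for 15 min in the dark, then analysed by flow cytometry. Quadrants: Annexin V−/PI− healthy, V+/PI− early apoptotic, V+/PI+ late apoptotic/necrotic, V−/PI+ necrotic. Three experiments.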

caspase-3 = experiment: Caspase-3 activity assay in HepG2 lysates; format: cell-based, human; details: HepG2, 24 h; 2-DG 10, 20 mM; UA-4 2, 4 μM; 10 + 2, 20 + 4
How it was run: (§2)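 Lysates were prepared from HepG2 cells treated 24 h with 2-DG (0, 10, 20 mM), test compound (0, 2, 4 μM) or combinations (10 + 2, 20 + 4). Lysates were incubated 4 h at 37°C with pNA substrate: Ac-DEVD-pNA (caspase-3), Ac-IETD-pNA (caspase-8) or Ac-LEHD-pNA (caspase-9). Absorbance at 405 nm, normalised to protein concentration.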

caspase-8 = experiment: Caspase-8 activity assay in HepG2 lysates; format: cell-based, human; details: HepG2, 24 h; 2-DG 10, 20 mM; UA-4 2, 4 μM; 10 + 2, 20 + 4
How it was run: as §2

caspase-9 = experiment: Caspase-9 activity assay in HepG2 lysates; format: cell-based, human; details: HepG2, 24 h; 2-DG 10, 20 mM; UA-4 2, 4 μM; 10 + 2, 20 + 4
How it was run: as §2

hexokinase (HK) = experiment: Hexokinase activity assay in HepG2 cells; format: cell-based, human; details: HepG2, 24 h
HepG2 cells [4] = experiment: Intracellular ATP, luciferase-luciferin assay; format: cell-based, human; details: HepG2, 24 h of treatment (method: 12-h incubation)
How it was run: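 HepG2 cells seeded at 3 × 10^5/well and grown 24 h. Then incubated 12 h with 2-DG (0, 10, 20, 40 mM), test compound (0, 2, 4, 6 μM) or combinations (10 + 2, 20 + 4, 40 + 6). Cells PBS-washed, lysed on ice, and ATP read by luciferase–luciferin luminescence. Values normalised to protein and expressed as % of control mean.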

HepG2 cells [5] = experiment: Lactate production assay; format: cell-based, human; details: HepG2, 24 h; UA-4 2, 4 and 6 μM
How it was run: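 HepG2 cells (3 × 10^5/well) treated 24 h with 2-DG (0, 10, 20, 40 mM), test compound (0, 2, 4, 6 μM) or combinations (10 + 2, 20 + 4, 40 + 6). Lactate in culture supernatant measured by kit at OD 530 nm and normalised to cell number. Medium background subtracted; means ± SD of triplicate wells.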

[6] = system: four cancer cell lines (HepG2, AGS, A-375, HeLa); experiment: MTT assay, range over four cancer cell lines; format: cell-based; details: Homo sapiens, read-out: IC50 to suppress cell proliferation
How it was run: as §1

## N[C@@H](CS)C(=O)O [L-Cys, L-cysteine]
HepG2 cells [1]
  IC80: 15000 µM

## CC(=O)O[C@H]1C(=O)[C@@]2(C)[C@H]([C@H](OC(=O)c3ccccc3)[C@]3(O)C[C@H](OC(=O)[C@H](O)[C@@H](NC(=O)c4ccccc4)c4ccccc4)C(C)=C1C3(C)C)[C@]1(OC(C)=O)CO[C@@H]1C[C@@H]2O [Paclitaxel]
HepG2 cells [1]
  IC50: 10.32 ± 0.02 µM
AGS cells
  IC50: 9.24 ± 0.13 µM
A-375 cells
  IC50: 8.56 ± 0.07 µM
HeLa cells
  IC50: 6.62 ± 0.21 µM
HELF cells
  IC50: 7.17 ± 0.08 µM

## O=CC[C@@H](O)[C@H](O)[C@H](O)CO [Compound 2-DG, 2-Deoxy-D-glucose]
HepG2 cells [1]
  IC80: 50000 µM
HepG2 cells [2]
  cell cycle arrest (in words): cell cycle arrest in G2/M
HepG2 cells [3]
  apoptosis: 13.7%
caspase-3
  activity of caspase-3: dose-dependently increased
caspase-8
  activity of caspase-8: dose-dependently increased
caspase-9
  activity of caspase-9: dose-dependently increased
Hexokinase (HK)
  total hexokinase (HK) activity (in words): reduce the activity of hexokinase
HepG2 cells [4]
  intracellular ATP concentration (in words): slightly decreased
HepG2 cells [5]
  lactate production (in words): decreased lactate production

## c1ccc([C@H]2CN3CCSC3=N2)cc1 [LM, levamisole]
HepG2 cells [1]
  IC80: 2500 µM

## C[C@H]1[C@H](C)CC[C@]2(C(=O)O)CC[C@]3(C)C(=CC[C@@H]4[C@@]5(C)CC[C@H](O)C(C)(C)[C@@H]5CC[C@]43C)[C@H]12 [UA, 3β-hydroxy-urs-12-en-28-oic acid]
HepG2 cells [1]
  IC50: 68.8 ± 3.71 µM
AGS cells
  IC50: 43.2 ± 2.13 µM
A-375 cells
  IC50: 57.6 ± 3.21 µM
HeLa cells
  IC50: 33.1 ± 0.63 µM
HELF cells
  IC50: 21.3 ± 1.76 µM
[6]
  IC50: 33.1 to 68.8 µM

From article PMC4650901 (Scientific Reports, 2014)
